Laboratory results from ChEMBL document CHEMBL4024784, “Structure-Based Design, Synthesis, and In Vivo Antinociceptive Effects of Selective A1 Adenosine Receptor Agonists” (J Med Chem, 2018).
pEC50, pIC50, pKi: −log10 of the molar value. Values belong to the molecule of their own block, whether it stands above or below them. Calls of active or inactive are those of the source. The rule behind the calls is not given here.

Legend:
[1] = target: Adenosine receptor A2a (Homo sapiens, UniProt P29274); test: Displacement of [3H]NECA from recombinant human adenosine A2A receptor expressed in CHO cell membranes after 3 hrs
Procedure, shortened: (§1)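 Competition binding on CHO membranes stably expressing the human subtype (two-step 1,000 x g then 100,000 x g centrifugation, stored -80°C). Radioligands: 1 nM [3H]CCPA (A1), 10 nM [3H]NECA (A2A), 1 nM [3H]HEMADO (A3). Nonspecific binding: 1 mM theophylline (A1) or 100 µM R-PIA (A2A, A3). Ki from competition curves; geometric means with 95% CI, duplicates, n ≥ 3.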

[2] = target: T1, Adenosine receptor A1 (Homo sapiens, UniProt P30542); test: Displacement of [3H]CCPA from recombinant human adenosine A1 receptor expressed in CHO cell membranes after 3 hrs; procedure, shortened: as §1
T1 sequence (P30542 whole entry): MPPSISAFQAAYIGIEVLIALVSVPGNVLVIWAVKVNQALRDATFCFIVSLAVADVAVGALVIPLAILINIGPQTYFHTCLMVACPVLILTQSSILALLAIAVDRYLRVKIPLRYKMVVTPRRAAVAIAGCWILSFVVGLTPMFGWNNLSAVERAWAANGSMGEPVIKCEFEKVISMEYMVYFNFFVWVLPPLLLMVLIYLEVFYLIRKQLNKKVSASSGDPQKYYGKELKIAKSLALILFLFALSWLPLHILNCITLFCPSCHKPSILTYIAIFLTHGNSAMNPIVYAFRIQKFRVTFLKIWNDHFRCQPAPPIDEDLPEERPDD

[3] = target: T2, Adenosine receptor A2b (Homo sapiens, UniProt P29275); test: Agonist activity at recombinant human adenosine A2B receptor expressed in CHO cell membranes assessed as stimulation of adenylyl cyclase activity in presence of […]; format: functional, cell-based
T2 sequence (P29275 whole entry): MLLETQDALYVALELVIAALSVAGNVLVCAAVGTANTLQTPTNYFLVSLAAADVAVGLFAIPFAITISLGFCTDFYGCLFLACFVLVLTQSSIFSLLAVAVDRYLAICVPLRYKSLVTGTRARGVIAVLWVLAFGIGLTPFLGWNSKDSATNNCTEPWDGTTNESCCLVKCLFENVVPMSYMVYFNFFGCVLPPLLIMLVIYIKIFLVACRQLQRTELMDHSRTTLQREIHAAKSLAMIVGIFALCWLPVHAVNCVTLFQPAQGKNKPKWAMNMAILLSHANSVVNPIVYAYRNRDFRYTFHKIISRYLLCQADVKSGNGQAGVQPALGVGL
Procedure, shortened: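 A2B potency from stimulation of adenylyl cyclase in crude CHO membranes (single high-speed centrifugation, resuspended in 50 mM Tris/HCl pH 7.4, used immediately); EC50 derived. Where only partial agonism was seen, efficacy was compared to 100 µM NECA as full agonist. Geometric means, 95% CI, duplicates, n ≥ 3.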

[4] = target: T3, Adenosine receptor A3 (Homo sapiens, UniProt P0DMS8); test: Displacement of [3H]HEMADO from recombinant human adenosine A3 receptor expressed in CHO cell membranes after 3 hrs; procedure, shortened: as §1
T3 sequence (P0DMS8 whole entry): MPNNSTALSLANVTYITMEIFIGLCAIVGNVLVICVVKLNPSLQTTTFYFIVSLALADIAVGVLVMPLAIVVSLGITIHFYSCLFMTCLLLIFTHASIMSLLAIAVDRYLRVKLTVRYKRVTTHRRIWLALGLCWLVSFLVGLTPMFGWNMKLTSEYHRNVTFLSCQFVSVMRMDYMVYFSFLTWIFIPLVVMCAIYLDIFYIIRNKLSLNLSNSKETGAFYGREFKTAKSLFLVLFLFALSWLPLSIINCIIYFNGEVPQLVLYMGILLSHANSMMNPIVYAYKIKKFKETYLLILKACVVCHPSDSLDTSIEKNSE

[5] = organism: Homo sapiens; test: Selectivity ratio of Ki for recombinant human adenosine A2A receptor to Ki for recombinant human adenosine A1 receptor
Procedure, shortened: (§2)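 Ratios computed from Ki values obtained by competition binding in human receptor-transfected CHO membranes: [3H]CCPA 1 nM (A1), [3H]NECA 10 nM (A2A), [3H]HEMADO 1 nM (A3).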

[6] = target: Adenosine receptors; A1 & A3 (Homo sapiens) (UniProt P30542+P0DMS8); test: Selectivity ratio of Ki for recombinant human adenosine A3 receptor to Ki for recombinant human adenosine A1 receptor; procedure, shortened: as §2
[7] = test system: Mus musculus; test: Antinociceptive activity in ip dosed C57BL/6 mouse assessed as reduction in prolonged phase of tonic pain administered 10 mins prior to formalin challenge measured after 60 mins; format: functional, organism-based
Procedure, shortened: (§3)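 Adult male C57BL/6 mice (25-30 g), acclimatized 30 min in test chamber. Compound or vehicle (10% DMSO in 0.9% NaCl) given i.p. 10 min before 30 µL 1.25% formalin s.c. into dorsal hind paw; DPCPX 1 mg/kg i.p. where co-given. Blinded observers recorded paw lifting/licking time every 5 min for 60 min; early phase 0-7 min, late phase 15-60 min. 8-10 mice/group, mean ± SEM.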

[8] = test system: Mus musculus; test: Antinociceptive activity in C57BL/6 mouse assessed as reduction in prolonged phase of tonic pain at 2 mg/kg, ip administered 10 mins prior to formalin challenge measured after 60 mins in presence of A1AR antagonist DPCPX; format: functional, organism-based; procedure, shortened: as §3
[9] = target: T1, Adenosine receptor A1; test: Agonist activity at recombinant human adenosine A1 receptor expressed in CHO cell membranes assessed as inhibition of forskolin-stimulated adenylyl cyclase activity in presence of […]
[10] = target: T4, Adenosine receptor A1 (Homo sapiens) (UniProt P30542); test: Agonist activity at recombinant human adenosine A1 receptor expressed in CHO cell membranes assessed as inhibition of forskolin-stimulated adenylyl cyclase activity in presence of […] relative to CCPA
T4 sequence (whole entry): T1 sequence (P30542 whole entry)

[11] = target: T3, Adenosine receptor A3; test: Antagonist activity at recombinant human adenosine A3 receptor expressed in CHO cell membranes assessed as inhibition of forskolin-stimulated adenylyl cyclase in presence of […]; format: functional, cell-based
Procedure, shortened: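 hA3-CHO membranes (one high-speed spin, 50 mM Tris/HCl pH 7.4, used fresh) tested for reversal of NECA-induced inhibition of forskolin-stimulated adenylyl cyclase. NECA served as reference agonist. Points in duplicate, at least 3 independent experiments.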

[12] = test system: Mus musculus; test: Antinociceptive activity in C57BL/6 mouse assessed as reduction in early phase of tonic pain at 2 mg/kg, ip administered 10 mins prior to formalin challenge measured after 7 mins; format: functional, organism-based; procedure, shortened: as §3
[13] = test system: Mus musculus; test: Antinociceptive activity in C57BL/6 mouse assessed as reduction in prolonged phase of tonic pain at 4 mg/kg, ip administered 10 mins prior to formalin challenge measured after 60 mins; format: functional, organism-based; procedure, shortened: as §3
[14] = test system: Mus musculus; test: Antinociceptive activity in C57BL/6 mouse assessed as reduction in early phase of tonic pain at 4 mg/kg, ip administered 10 mins prior to formalin challenge measured after 7 mins; format: functional, organism-based; procedure, shortened: as §3
[15] = test system: Mus musculus; test: Antinociceptive activity in C57BL/6 mouse assessed as reduction in prolonged phase of tonic pain at 4 mg/kg, ip administered 10 mins prior to formalin challenge measured after 60 mins in presence of A1AR antagonist DPCPX; format: functional, organism-based; procedure, shortened: as §3
[16] = test system: Mus musculus; test: Antinociceptive activity in C57BL/6 mouse assessed as reduction in early phase of tonic pain at 4 mg/kg, ip administered 10 mins prior to formalin challenge measured after 7 mins in presence of A1AR antagonist DPCPX; format: functional, organism-based; procedure, shortened: as §3

Adenosine receptor A2a, sequence (P29274 whole entry): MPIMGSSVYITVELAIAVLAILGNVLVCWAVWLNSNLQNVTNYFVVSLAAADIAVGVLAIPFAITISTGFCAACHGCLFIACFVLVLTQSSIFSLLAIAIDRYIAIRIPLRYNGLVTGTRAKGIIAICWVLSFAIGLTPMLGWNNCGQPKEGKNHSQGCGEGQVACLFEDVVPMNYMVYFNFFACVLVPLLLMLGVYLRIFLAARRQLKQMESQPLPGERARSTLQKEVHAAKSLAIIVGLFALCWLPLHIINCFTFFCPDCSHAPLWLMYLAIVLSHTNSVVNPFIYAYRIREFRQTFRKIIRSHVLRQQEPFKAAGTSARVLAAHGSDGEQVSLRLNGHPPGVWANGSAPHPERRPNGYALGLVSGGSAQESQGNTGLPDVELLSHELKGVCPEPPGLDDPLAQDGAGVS

pKi [1]: 4.71
pKi [2]: 7.59
pEC50 [3]: < 4.52
pKi [4]: 5.26
Ratio Ki [5]: 765
Ratio Ki [6]: 213
Compound: Cc1cc(C)n(C[C@H]2O[C@@H](n3cnc4c(NC5CC6CCC5C6)ncnc43)[C@H](O)[C@@H]2O)n1 (mixture of isomers)

pKi [1]: 5.06
pKi [2]: 8.46
pEC50 [3]: 4.70
pKi [4]: 5.96
Ratio Ki [5]: 2480
Ratio Ki [6]: 314
pEC50 [9]: 7.27
Efficacy [10]: > 90%
Compound: O[C@@H]1[C@H](O)[C@@H](CCl)O[C@H]1n1cnc2c(N[C@@H]3CCOC3)nc(Cl)nc21
Activity [7]: Dose-dependent effect
Activity [8]: inactive

pKi [1]: 5.17
pKi [2]: 6.80
pEC50 [3]: < 4.22
pKi [4]: 5.56
Ratio Ki [5]: 43
Ratio Ki [6]: 17
Compound: Cc1cc(C)n(C[C@H]2O[C@@H](n3cnc4c(Nc5ccc(Cl)cc5F)ncnc43)[C@H](O)[C@@H]2O)n1

pKi [1]: 4.84
pKi [2]: 6.94
pEC50 [3]: < 4.22
pKi [4]: 5.25
Ratio Ki [5]: 126
Ratio Ki [6]: 49
Compound: Cc1cc(C)n(C[C@H]2O[C@@H](n3cnc4c(NC5CCCC5)ncnc43)[C@H](O)[C@@H]2O)n1

Second part, the molecule before the results:

Compound: O[C@@H]1[C@H](O)[C@@H](CCl)O[C@H]1n1cnc2c(Nc3ccc(Cl)cc3F)nc(Cl)nc21
pKi [1]: 5.71
pKi [2]: 7.95
pEC50 [3]: < 4.22
pKi [4]: 6.63
Ratio Ki [5]: 175
Ratio Ki [6]: 21

Compound: Cc1cc(C)n(C[C@H]2O[C@@H](n3cnc4c(Nc5ccc(Cl)cc5F)nc(Cl)nc43)[C@H](O)[C@@H]2O)n1
pKi [1]: < 4.00
pKi [2]: 6.86
pEC50 [3]: < 4.22
pKi [4]: 6.86
Ratio Ki [5]: > 719
Ratio Ki [6]: 1
pIC50 [11]: 6.15
pEC50 [9]: 5.25
Efficacy [10]: > 90%

Compound: Cc1cc(C)n(C[C@H]2O[C@@H](n3cnc4c(NC5CCCC5)nc(Cl)nc43)[C@H](O)[C@@H]2O)n1
pKi [1]: 4.99
pKi [2]: 7.73
pEC50 [3]: < 4.52
pKi [4]: 6.46
Ratio Ki [5]: 548
Ratio Ki [6]: 18
pIC50 [11]: 5.72
pEC50 [9]: 6.27
Efficacy [10]: > 90%

Compound: O[C@@H]1[C@H](O)[C@@H](CCl)O[C@H]1n1cnc2c(Nc3ccc(Cl)cc3F)ncnc21
pKi [1]: 5.87
pKi [2]: 8.73
pEC50 [3]: 5.43
pKi [4]: 6.87
Ratio Ki [5]: 727
Ratio Ki [6]: 73
pIC50 [11]: 5.38
pEC50 [9]: 7.25
Efficacy [10]: > 90%

Compound: Cc1cc(C)n(C[C@H]2O[C@@H](n3cnc4c(N[C@@H]5CCOC5)nc(Cl)nc43)[C@H](O)[C@@H]2O)n1
pKi [1]: 4.92
pKi [2]: 6.36
pEC50 [3]: < 4.22
pKi [4]: 6.00
Ratio Ki [5]: 27
Ratio Ki [6]: 2.3

Compound: Cc1cc(C)n(C[C@H]2O[C@@H](n3cnc4c(NC5CC6CCC5C6)nc(Cl)nc43)[C@H](O)[C@@H]2O)n1 (mixture of isomers)
pKi [1]: 5.03
pKi [2]: 8.36
pEC50 [3]: < 4.52
pKi [4]: 5.84
Ratio Ki [5]: 2170
Ratio Ki [6]: 333
Activity [7]: Dose-dependent effect
pEC50 [9]: 6.87
Efficacy [10]: > 90%

Compound: O[C@@H]1[C@H](O)[C@@H](CCl)O[C@H]1n1cnc2c(N[C@@H]3CCOC3)ncnc21
pKi [1]: 4.98
pKi [2]: 8.72
pEC50 [3]: 4.89
pKi [4]: 5.92
Ratio Ki [5]: 5500
Ratio Ki [6]: 635
Activity [12]: Active
Activity [13]: Active
Activity [14]: Active
Activity [15]: inactive
Activity [16]: inactive
pEC50 [9]: 6.85
Efficacy [10]: > 90%

Compound: Cc1cc(C)n(C[C@H]2O[C@@H](n3cnc4c(N[C@@H]5CCOC5)ncnc43)[C@H](O)[C@@H]2O)n1
pKi [1]: 4.54
pKi [2]: 6.31
pEC50 [3]: < 4.22
pKi [4]: 5.28
Ratio Ki [5]: 58
Ratio Ki [6]: 11
